The sample as a whole holds a higher share of hits than the screen did.
INS-1E rescue = rescue of cytokine-induced death in INS-1E beta cells; INS-1E cytokine-induced death, ATP luminescence, 48 h; normalised: neutral wells 0, positive control 100; protection from cytokine-induced ATP loss, % at 10 µM; 20,000 compounds, 0.1% hits; AID 488910;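 active = mean replicate protection from cytokine-induced ATP loss at least 50% and at least 75% of replicates each reaching 50%; inconclusive = meets only one of the two criteria, mean or replicate share; inactive = fails both the mean and replicate share criteria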
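assay system = INS-1E rat insulinoma cells | amount = 8000 cells per well | medium = phenol-red-free RPMI with 5% fetal bovine serum | doses = one compound concentration, pin transfer | timing = 48 h cytokine plus compound treatment, 10 min reagent incubation | also added = IL-1β, TNF-α and IFN-γ cytokine mix | signal = CellTiter-Glo luminescence measuring cellular ATP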
T cruzi HTS = inhibitors of intracellular Trypanosoma cruzi; activity score (inhibition), % at 5.01 µM; 22,000 compounds, 4.9% hits; intracellular Trypanosoma cruzi in host cells, plate reader; in the data active = activity score above about 55%; inconclusive = no clear call, values can overlap the other calls;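 note: parasites and compound incubated about four days before reading; 0% = median of neutral control wells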
A1 apoptosis 2 = blocks A1, raising caspase activity. MEF A1-2A-BIM cells, caspase-Glo luminescence, 3 h; percent of clofoctol response, DMSO zero. caspase activation, % (test concentration not listed). 24,000 tested, under 10 active. AID 2465; in the data active = caspase activation above about 5.9%; inconclusive = no clear call, values can overlap the other calls; inactive = below about 2.2%
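Material: A1-2A-BIM-expressing MEF cells. Buffer or medium: RPMI-1640 plus 10% FBS. Incubation: cells settled overnight, compound exposure 3 h at 37 °C, 5% CO2. Signal: Caspase-Glo 3/7 luminescence, 1 h at room temperature.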
* hit, by the source's call; ? = inconclusive; . = no result given.

SMILES	INS-1E rescue	T cruzi HTS	A1 apoptosis 2
C[C@H](CO)N1C[C@H](C)[C@@H](CN(C)S(=O)(=O)c2cn(C)cn2)Oc2c(cccc2N(C)C)C1=O	6	59*	-1
O=C(CCCCCCC(=O)Nc1ccccc1O)N/N=C/c1ccccc1O	8	24	0
C[C@H](CO)N1C[C@H](C)[C@H](CN(C)C(=O)Nc2cccc3ccccc23)Oc2c(NC(=O)Nc3ccc(C(F)(F)F)cc3)cccc2C1=O	-14	66*	.
C[C@@H]1CN([C@H](C)CO)C(=O)Cc2cc(NS(=O)(=O)c3ccccc3)ccc2O[C@@H]1CN(C)Cc1ccc(Cl)c(Cl)c1	-65	65*	-1
C[C@H]1CN([C@@H](C)CO)C(=O)Cc2cc(NS(=O)(=O)c3ccccc3)ccc2O[C@H]1CN(C)Cc1ccc(C(F)(F)F)cc1	-1	48	.
C[C@H](CO)N1C[C@H](C)[C@H](CN(C)C(=O)Nc2cccc3ccccc23)Oc2ncc(C#Cc3ccc(C(F)(F)F)cc3)cc2C1=O	.	85*	0
C[C@H](CO)N1C[C@H](C)[C@@H](CN(C)Cc2ccc(C(=O)O)cc2)Oc2c(NC(=O)c3ccncc3)cccc2C1=O	1	-18	1
C[C@@H]1CN([C@@H](C)CO)C(=O)c2cc(NC(=O)Nc3cccc4ccccc34)ccc2O[C@@H]1CN(C)C(=O)Nc1ccc(F)cc1	-3	5	.
C[C@@H]1CN([C@@H](C)CO)C(=O)c2cc(NC(=O)Nc3ccccc3)ccc2O[C@H]1CN(C)S(=O)(=O)c1ccc(F)cc1	-8	-13	-1
C[C@@H]1CN([C@@H](C)CO)C(=O)Cc2cc(NS(=O)(=O)c3cccs3)ccc2O[C@@H]1CN(C)Cc1ccc(C(=O)Nc2ccccc2N)cc1	-7	62*	0
C[C@@H]1CN([C@@H](C)CO)C(=O)Cc2cc(NC(=O)Cn3cnnn3)ccc2O[C@H]1CN(C)C(=O)Nc1ccccc1	.	.	-2
Cc1noc(C)c1NC(=O)N(C)C[C@H]1Oc2c(NC(=O)Nc3ccccc3)cccc2C(=O)N([C@H](C)CO)C[C@H]1C	3	-12	0
O=C(N/N=C/c1ccc(-c2cccc(Cl)c2)o1)c1ccccn1	13	85*	-1
Cc1ccc(S(=O)(=O)Nc2ccc3c(c2)C(=O)N([C@@H](C)CO)C[C@H](C)[C@H](CN(C)C(=O)Nc2ccc(C(F)(F)F)cc2)OCCCC[C@H](C)O3)cc1	.	.	-1
C[C@H](CO)N1C[C@H](C)[C@H](CN(C)Cc2cccc(C(F)(F)F)c2)Oc2ncc(-c3ccccc3)cc2C1=O	.	42	.
C[C@H]1CN([C@@H](C)CO)C(=O)Cc2cc(NC(=O)Cc3ccccc3)ccc2O[C@H]1CN(C)Cc1ccc(-c2ccccc2)cc1	-15	47	1
C[C@@H]1CN([C@@H](C)CO)C(=O)c2cccc(NC(=O)Nc3ccc(C(F)(F)F)cc3)c2O[C@H]1CN(C)C(=O)Nc1cccc2ccccc12	-30	38	2
C[C@@H]1CN([C@H](C)CO)C(=O)c2cccc(NC(=O)Nc3ccc4c(c3)OCO4)c2O[C@H]1CN(C)Cc1ccc(Oc2ccccc2)cc1	-10	31	-2
C[C@@H]1CN([C@@H](C)CO)C(=O)Cc2cc(NC(=O)CCN3CCOCC3)ccc2O[C@@H]1CN(C)CC1CCCCC1	-14	3	.
C[C@@H]1CN([C@H](C)CO)C(=O)c2cccc(NC(=O)Nc3ccc(C(F)(F)F)cc3)c2O[C@@H]1CN(C)CC1CCCCC1	-29	14	.
C[C@@H]1CN([C@@H](C)CO)C(=O)Cc2cc(NC(=O)Cc3ccccc3)ccc2O[C@H]1CN(C)Cc1ccc(-c2ccccc2)cc1	.	.	1
C[C@@H]1CN([C@H](C)CO)C(=O)Cc2cc(NS(=O)(=O)c3cccs3)ccc2O[C@@H]1CN(C)Cc1ccc(C(=O)Nc2ccccc2N)cc1	-7	42	1
C[C@@H]1CN([C@H](C)CO)C(=O)Cc2cc(NC(=O)Cc3cn(C)c4ccccc34)ccc2O[C@H]1CN(C)Cc1ccc(-c2ccccc2)cc1	-3	64*	0
Cc1ccc(S(=O)(=O)N(C)C[C@@H]2Oc3c(NC(=O)Nc4ccc(C(F)(F)F)cc4)cccc3C(=O)N([C@@H](C)CO)C[C@@H]2C)cc1	-26	-1	.
C[C@@H]1CCCCO[C@H](CN(C)S(=O)(=O)c2ccccc2)[C@@H](C)CN([C@H](C)CO)C(=O)c2cc(NC(=O)Nc3ccc(C(F)(F)F)cc3)ccc2O1	-18	64*	0
SMILES	INS-1E rescue	T cruzi HTS	A1 apoptosis 2
COc1ccc(NC(=O)Nc2cccc3c2O[C@@H](CN(C)C(=O)NC(C)C)[C@H](C)CN([C@@H](C)CO)C3=O)cc1	13	-11	1
COc1ccc(NC(=O)Nc2cccc3c2O[C@H](CN(C)Cc2ccc(-c4ccccc4)cc2)[C@@H](C)CN([C@@H](C)CO)C3=O)cc1	-6	-26	1
COc1ccc(NC(=O)N(C)C[C@H]2Oc3c(NC(=O)CCCCCC(=O)Nc4ccccc4N)cccc3C(=O)N([C@H](C)CO)C[C@H]2C)cc1	.	.	1
C[C@@H]1CN([C@@H](C)CO)C(=O)c2cccc(NC(=O)c3ccncc3)c2O[C@H]1CN(C)CC1CC1	11	41	-2
CNC[C@@H]1Oc2c(NC(=O)Nc3ccc4c(c3)OCO4)cccc2C(=O)N([C@@H](C)CO)C[C@@H]1C	0	0	0
C[C@H]1CN([C@@H](C)CO)C(=O)c2cccc(NC(=O)Nc3cccc4ccccc34)c2O[C@H]1CN(C)Cc1ccc(C(=O)Nc2ccccc2N)cc1	-10	68*	1
C[C@H]1CN([C@@H](C)CO)C(=O)c2cc(NS(=O)(=O)c3ccc(Cl)cc3)ccc2O[C@H]1CN(C)Cc1ccc(C(F)(F)F)cc1	.	.	-1
C[C@@H]1CN([C@H](C)CO)C(=O)c2cccc(NC(=O)c3cnccn3)c2O[C@H]1CN(C)Cc1ccc(C(F)(F)F)cc1	-4	-3	0
C[C@@H]1CN([C@@H](C)CO)C(=O)c2cccc(NC(=O)c3ccc(-c4nccs4)cc3)c2O[C@@H]1CN(C)Cc1ccc(Cl)c(Cl)c1	-47	35	0
C[C@H](CO)N1C[C@H](C)[C@H](CN(C)Cc2ccc(Cl)c(Cl)c2)Oc2c(NC(=O)Nc3ccc(F)cc3)cccc2C1=O	-11	0	.
COc1ccc(NC(=O)Nc2ccc3c(c2)C(=O)N([C@@H](C)CO)C[C@H](C)[C@@H](CN(C)Cc2ccc(Cl)c(Cl)c2)OCCCC[C@@H](C)O3)cc1	.	.	1
Cc1ccc(S(=O)(=O)Nc2ccc3c(c2)CC(=O)N([C@H](C)CO)C[C@H](C)[C@H](CN(C)Cc2ccc4c(c2)OCO4)O3)cc1	-13	20	2
C[C@H]1CN([C@@H](C)CO)C(=O)Cc2cc(NC(=O)Nc3cccc4ccccc34)ccc2O[C@H]1CN(C)Cc1ccc(-c2ccccc2)cc1	-45	4	.
